Measured values as given in ChEMBL document CHEMBL1275600, “Prophylactic activity of intramuscular peramivir in mice infected with a recombinant influenza A/WSN/33 (H1N1) virus containing the H274Y neuraminidase mutation” (Antimicrob Agents Chemother, 2010).
The source made the active and inactive calls. No cut-off for these calls is given here.

Columns and labels:
Influenza A virus [1] = assay: Antiviral activity against oseltamivir-resistant Influenza A/WSN/33 (H1N1) virus expressing neuraminidase H274Y mutant gene infected in BALB/c mouse assessed as survival of mouse at 45 mg/kg, im administered as single dose; format: functional, organism-based; set-up: dose 45 mg/kg; conditions: A/WSN/1933(H1N1)
Method in brief: (§1)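 Male BALB/c mice, 6–8 weeks old and 20–25 g, were randomized by weight, 4 per cage, in groups of 12. Drug at 50 mg/ml in saline buffered to pH 3.0 was given by IM hip injection, first dose 1 h before challenge. Mice were infected intranasally under isoflurane with 8 × 10^3 PFU of cell-grown recombinant virus in 30 μl PBS. Mortality was recorded daily for 14 days.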

Mus musculus [2] = assay: Toxicity against oseltamivir-resistant Influenza A/WSN/33 (H1N1) virus expressing neuraminidase H274Y mutant gene infected BALB/c mouse assessed as weight loss at 90 mg/kg, im administered as single dose and measured after 14 days; format: organism-based; set-up: dose 90 mg/kg, route intramuscular; conditions: in vivo, 336 h
Method in brief: (§2)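 Male BALB/c mice, groups of 12, received IM drug at 50 mg/ml in pH 3.0 buffered saline, starting 1 h before intranasal infection with 8 × 10^3 PFU of recombinant virus. Body weight was monitored daily for 14 days. Mean weight loss was compared across regimens by one-way ANOVA, with uninfected PBS-treated mice as reference.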

Influenza A virus [3] = assay: Antiviral activity against oseltamivir-resistant Influenza A/WSN/33 (H1N1) virus expressing neuraminidase H274Y mutant gene infected in BALB/c mouse assessed as log reduction in lung viral titer at 45 mg/kg, im once daily for 5 days; format: functional, A/WSN/1933(H1N1); conditions: route intramuscular
Method in brief: (§3)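 Male BALB/c mice received IM drug at 50 mg/ml in pH 3.0 buffered saline, starting 1 h before intranasal infection with 8 × 10^3 PFU of recombinant virus. Subgroups of 4 were sacrificed on day 4. Lungs were homogenized in 2 ml PBS with antibiotics and spun at 600 × g for 10 min. Supernatants were plaque-titrated on MDBK cells in triplicate. Comparison to untreated infected mice used a two-tailed unpaired t test.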

Influenza A virus [4] = assay: Antiviral activity against oseltamivir-resistant Influenza A/WSN/33 (H1N1) virus expressing neuraminidase H274Y mutant gene infected in BALB/c mouse assessed as survival of mouse at 90 mg/kg, im administered as single dose; format: functional, organism-based; set-up: dose 90 mg/kg; conditions: A/WSN/1933(H1N1); method in brief: as §1
Influenza A virus [5] = assay: Antiviral activity against oseltamivir-resistant Influenza A/WSN/33 (H1N1) virus expressing neuraminidase H274Y mutant gene infected in BALB/c mouse assessed as log reduction in lung viral titer at 90 mg/kg, im administered as single dose and measured after 4 days; format: functional, A/WSN/1933(H1N1); conditions: route intramuscular; method in brief: as §3
Influenza A virus [6] = assay: Antiviral activity against oseltamivir-resistant Influenza A/WSN/33 (H1N1) virus expressing neuraminidase H274Y mutant gene infected in BALB/c mouse assessed as log reduction in lung viral titer at 45 mg/kg, im administered as single dose and measured after 4 days; format: functional, A/WSN/1933(H1N1); conditions: route intramuscular; method in brief: as §3
Influenza A virus [7] = assay: Antiviral activity against oseltamivir-resistant Influenza A/WSN/33 (H1N1) virus expressing neuraminidase H274Y mutant gene infected in BALB/c mouse assessed as survival of mouse at 45 mg/kg, im once daily for 5 days; format: functional, organism-based; set-up: dose 45 mg/kg; conditions: A/WSN/1933(H1N1); method in brief: as §1
Mus musculus [8] = assay: Toxicity against oseltamivir-resistant Influenza A/WSN/33 (H1N1) virus expressing neuraminidase H274Y mutant gene infected BALB/c mouse assessed as weight loss at 45 mg/kg, im administered as single dose and measured after 6 days; format: organism-based; set-up: dose 45 mg/kg, route intramuscular; conditions: in vivo, 144 h; method in brief: as §2
Mus musculus [9] = assay: Toxicity against oseltamivir-resistant Influenza A/WSN/33 (H1N1) virus expressing neuraminidase H274Y mutant gene infected BALB/c mouse assessed as weight loss at 45 mg/kg, im once daily for 5 days measured after 14 days; format: organism-based; set-up: dose 45 mg/kg, route intramuscular; conditions: in vivo, 336 h; method in brief: as §2

In the case of `CCC(CC)[C@H](NC(C)=O)[C@@H]1[C@H](O)[C@@H](C(=O)O)C[C@H]1NC(=N)N` [PERAMIVIR ANHYDROUS], the Activity (Influenza A virus [1]) is reported as “inactive”, the Activity (Mus musculus [2]) is reported as “Non-toxic” and the FC (Influenza A virus [3]) is reported as 1.5. For the same molecule, the Activity (Influenza A virus [4]) was “inactive”, the FC (Influenza A virus [5]) was 1.5 and the FC (Influenza A virus [6]) was 1.5. For the same molecule, the Activity (Influenza A virus [7]) was “inactive”, the Activity (Mus musculus [8]) was “Toxic” and the Activity (Mus musculus [9]) was “Non-toxic”.
